Structures can show the parent of a compound that is named as a salt.
Legend:
C2G cell line = assay: Inhibitory concentration to inhibit growth of C2G prostate cancer cell line by using MTT assay; type: functional, cell-based, Homo sapiens; details: Mus musculus
Outline: (§1)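 TRAMP mouse prostate cancer clonal lines, seeded at 2.5×10^4 (C1A), 2.0×10^4 (C2D, C2G) or 1.5×10^4 (C2H) cells/mL. Grown in DMEM high glucose with 10% FBS, insulin, pen-strep and 10^-8 M dihydrotestosterone at 37 °C, 5% CO2. After 24 h, switched to phenol-free medium with ethanol-dissolved compound. MTT read-out at 0, 24, 48 and 72 h: 4 h MTT, then SDS/HCl solubilisation overnight.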

TRAMP-C1A = assay: Inhibitory concentration to inhibit growth of C1A prostate cancer cell line by using MTT assay; type: functional, cell-based; details: Mus musculus; outline: as §1
C2D cell line = assay: Inhibitory concentration to inhibit growth of C2D prostate cancer cell line by using MTT assay; type: functional, cell-based, Homo sapiens; details: Mus musculus; outline: as §1
TRAMP-C2H = assay: Inhibitory concentration to inhibit growth of C2H prostate cancer cell line by using MTT assay; type: functional, cell-based; details: Mus musculus; outline: as §1
Plasmodium falciparum = assay: In vitro antimalarial activity for Plasmodium falciparum NF54 infected mice (Mus musculus); type: functional, organism-based
Outline: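 In vitro antimalarial assay run in quadruplicate, with artemisinin as concurrent control (n = 3). EC50 taken from fitted dose-response curves.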

Mus musculus [1] = organism: Mus musculus; assay: Compound was tested for weight gain in mice; markedly reduced; type: functional, organism-based
[2] = Therapeutic index expressed as maximum tolerated / ED50 intravenously was determined; details: iv; read-out: Therapeutic index
Outline: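 Therapeutic index calculated as maximum tolerated single ip dose in mice divided by iv ED50 (mg/kg/day × 4).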

Mus musculus [3] = assay: Compound was tested for number of animals that remain safe when administered intraperitoneally in mice (dose 125 mg/kg); deaths 0/3
Mus musculus [4] = assay: Compound was tested for number of animals that remain safe when administered intraperitoneally in mice (dose 250 mg/kg); deaths 1/3
Mus musculus [5] = assay: Compound was tested for number of animals that remain safe when administered intraperitoneally in mice (dose 500 mg/kg); deaths 3/3
Mus musculus [6] = assay: Compound was tested for number of animals that remain safe when administered intraperitoneally in mice (total no of deaths =125); 0/3; type: functional
Mus musculus [7] = assay: Compound was tested for number of animals that remain safe when administered intraperitoneally in mice (total no of deaths =250); 0/3; type: functional
Mus musculus [8] = assay: Compound was tested for number of animals that remain safe when administered intraperitoneally in mice (total no of deaths =500); 1/3; type: functional
Mus musculus [9] = assay: Compound was tested for number of animals that remain safe when administered intraperitoneally in mice (total no of deaths =750); 3/3; type: functional
Mus musculus [10] = organism: Mus musculus; assay: Compound was tested for weight gain in mice; reduced; type: functional, organism-based
Mus musculus [11] = assay: Compound was tested for number of animals that remain safe when administered intraperitoneally in mice (total no of deaths =250); 1/3; type: functional
Mus musculus [12] = assay: Compound was tested for number of animals that remain safe when administered intraperitoneally in mice (total no of deaths =500); 3/3; type: functional
Mus musculus [13] = assay: Compound was tested for number of animals that remain safe when administered intraperitoneally in mice (total no of deaths =750); 2/3; type: functional

SMILES | IC50 (C2G cell line) [nM] | IC50 (TRAMP-C1A) [nM] | IC50 (C2D cell line) [nM] | IC50 (TRAMP-C2H) [nM] | EC50 (Plasmodium falciparum) [nM] | selectivity ratio [2] | other results
C[C@H]1[C@H](OC(=O)CCC(=O)OCC(CO)COC(=O)CCC(=O)O[C@@H]2O[C@@H]3O[C@]4(C)CC[C@H]5[C@H](C)CC[C@@H]([C@H]2C)[C@@]35OO4)O[C@@H]2OC3(C)CC[C@H]4[C@H](C)CC[C@@H]1[C@@]24OO3 (single isomer, unassigned) | 15.4 | 23.3 | 18.5 | 9.2 |  |  | 
C[C@@H]1CC[C@H]2[C@@H](C)C(=O)O[C@@H]3O[C@@]4(C)CC[C@@H]1[C@]32OO4 [ARTEMISININ] |  |  |  |  | 8.8 |  | 
COc1cccc2c1C(=O)c1c(O)c3c(c(O)c1C2=O)C[C@@](O)(C(=O)CO)C[C@@H]3O[C@H]1C[C@H](N)[C@H](O)[C@H](C)O1 [DOXORUBICIN] | 28.7 | 75.9 | 46.5 | 30.3 |  |  | 
C[C@H]1[C@H](OC(=O)CCC(=O)[O-])O[C@@H]2O[C@@]3(C)CC[C@H]4[C@H](C)CC[C@@H]1[C@@]24OO3.[Na+] [SODIUM ARESUNATE] |  |  |  |  | 1.5 | 23 | Activity (Mus musculus [1]): Weight gain markedly reduced; Deaths (Mus musculus [3]): 0 deaths; Deaths (Mus musculus [4]): 1 deaths; Deaths (Mus musculus [5]): 3 deaths
Nc1ccn([C@@H]2O[C@H](CO)[C@@H](O)C2(F)F)c(=O)n1 [GEMCITABINE HYDROCHLORIDE] | 3.7 | 9 | 11.9 | 4.7 |  |  | 
C[C@H]1[C@H](OC(=O)CCC(=O)OCC(COC(=O)CCC(=O)O[C@@H]2O[C@@H]3O[C@]4(C)CC[C@H]5[C@H](C)CC[C@@H]([C@H]2C)[C@@]35OO4)C(=O)O)O[C@@H]2O[C@]3(C)CC[C@H]4[C@H](C)CC[C@@H]1[C@@]24OO3 (stereo not given in full) | 134 | 159 | 231 | 116 | 2.4 | 167 | Therapeutic index (Mus musculus [6]): 0 mg/kg; Therapeutic index (Mus musculus [7]): 0 mg/kg; Therapeutic index (Mus musculus [8]): 1 mg/kg; Therapeutic index (Mus musculus [9]): 3 mg/kg
C[C@H]1[C@H](OC(=O)CCC(=O)OCC(COC(=O)CCC(=O)O[C@@H]2O[C@@H]3O[C@]4(C)CC[C@H]5[C@H](C)CC[C@@H]([C@H]2C)[C@@]35OO4)COC(=O)c2cc[n+]([O-])cc2)O[C@@H]2O[C@]3(C)CC[C@H]4[C@H](C)CC[C@@H]1[C@@]24OO3 (stereo not given in full) | 47.4 | 84.6 | 62.1 | 36.1 | 0.53 | 156 | Activity (Mus musculus [10]): Weight gain reduced; Therapeutic index (Mus musculus [6]): 0 mg/kg; Therapeutic index (Mus musculus [11]): 1 mg/kg; Therapeutic index (Mus musculus [12]): 3 mg/kg; Therapeutic index (Mus musculus [13]): 2 mg/kg

— ChEMBL document CHEMBL1149087, “Anticancer and antimalarial efficacy and safety of artemisinin-derived trioxane dimers in rodents” (J Med Chem, 2004)
